Tests used:
[1] = in vitro; details: mouse, microsomes
[2] = tested on: Plasmodium berghei; assay: Antimalarial activity against GFP-tagged Plasmodium berghei ANKA infected in NMRI mouse assessed as mouse survival at 30 mg/kg, po QD administered 24 hrs post infection for 3 days measured on day 30 post infection; type: functional
[3] = molecular target: T1, Cytochrome P450 1A2 (Homo sapiens, UniProt P05177); assay: Inhibition of CYP 1A2; type: ADME
T1 sequence (P05177 whole entry): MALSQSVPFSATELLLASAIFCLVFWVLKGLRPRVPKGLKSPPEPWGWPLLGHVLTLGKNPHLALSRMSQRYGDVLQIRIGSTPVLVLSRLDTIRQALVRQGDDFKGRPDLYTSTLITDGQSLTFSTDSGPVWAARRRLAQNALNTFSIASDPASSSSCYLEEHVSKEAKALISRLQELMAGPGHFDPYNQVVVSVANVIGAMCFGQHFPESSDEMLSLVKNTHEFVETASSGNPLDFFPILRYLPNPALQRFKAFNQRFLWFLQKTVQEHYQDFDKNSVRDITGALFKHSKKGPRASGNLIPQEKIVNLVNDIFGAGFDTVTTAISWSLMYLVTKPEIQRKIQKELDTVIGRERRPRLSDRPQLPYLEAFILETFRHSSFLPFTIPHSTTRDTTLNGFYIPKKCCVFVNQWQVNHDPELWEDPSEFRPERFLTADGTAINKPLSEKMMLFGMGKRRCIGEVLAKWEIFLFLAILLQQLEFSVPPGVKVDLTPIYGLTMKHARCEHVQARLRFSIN

[4] = Oral bioavailability in male BALB/c mouse at 20 mg/kg by LC/MS/MS analysis; type: ADME, organism-based; details: in vivo
Procedure, shortened: (§1)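 Male Balb/c mice, n = 3 per group, given 20 mg/kg orally at 8 mL/kg. Vehicle 2.5 mg/mL in 75% PEG300/25% DSW, filtered. Six serial retro-orbital blood samples up to 24 h, heparinized plasma. Plasma extracted with acetonitrile/methanol (3:1) plus internal standard; LC/MS/MS quantitation by positive ESI MRM. Noncompartmental analysis; values normalized to 30 mg/kg. F = (AUCpo·dose iv)/(AUCiv·dose po).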

[5] = Cytotoxicity against mouse BAF3 cells; type: cell-based; details: read-out: TC50 (the source's name)
[6] = Cytotoxicity against Cricetulus griseus CHO cells; type: cell-based; details: chinese hamster, read-out: TC50 (the source's name)
[7] = tested on: Mus musculus; assay: Cmax in male BALB/c mouse at 20 mg/kg, po by LC/MS/MS analysis; type: ADME, organism-based; set-up: dose 20 mg/kg, route oral; details: in vivo
Procedure, shortened: as §1

[8] = Selectivity index, ratio TC50 for human HuH7 cells to IC50 for Plasmodium falciparum; type: functional, Huh-7
[9] = tested on: Plasmodium berghei; assay: Antimalarial activity against GFP-tagged Plasmodium berghei ANKA infected in NMRI mouse assessed as mouse survival at 30 mg/kg, po administered as single dose 24 hrs post infection measured 72 hrs post infection
[10] = Cytotoxicity against human HeLa cells; type: cell-based; details: read-out: TC50 (the source's name)
[11] = Cytotoxicity against human HuH7 cells; type: cell-based; details: Huh-7 cells, read-out: TC50 (the source's name)
[12] = Selectivity index, ratio TC50 for CHO cells to IC50 for Plasmodium falciparum; type: functional
[13] = molecular target: Cytochrome P450 2D6 (Homo sapiens, UniProt P10635); assay: Inhibition of CYP 2D6; type: ADME
[14] = tested on: Plasmodium berghei; assay: Antimalarial activity against GFP-tagged Plasmodium berghei ANKA infected in NMRI mouse assessed as reduction in parasitemia at 30 mg/kg, po administered as single dose 24 hrs post infection measured 72 hrs post infection; type: functional; set-up: scale not given: the % may be the effect or the level left
[15] = Selectivity index, ratio TC50 for human Hep2 cells to IC50 for Plasmodium falciparum; type: functional, HEp-2
[16] = tested on: Plasmodium berghei; assay: Antimalarial activity against GFP-tagged Plasmodium berghei ANKA infected in NMRI mouse assessed as mouse survival at 100 mg/kg, po administered as single dose 24 hrs post infection measured on day 30 post infection
[17] = molecular target: Cytochrome P450 3A4 (Homo sapiens, UniProt P08684); assay: Inhibition of CYP 3A4; type: ADME
[18] = tested on: Salmonella typhimurium; assay: Genotoxicity in Salmonella Typhimurium by Ames test; type: toxicity, organism-based; details: salmonella enterica subsp. enterica serovar typhimurium
[19] = Ratio of drug level in blood to plasma of male BALB/c mouse; type: ADME; details: blood and plasma
[20] = in vitro; details: rat, microsomes
[21] = molecular target: Cytochrome P450 2C9 (Homo sapiens, UniProt P11712); assay: Inhibition of CYP 2C9; type: ADME
[22] = Volume of distribution in male BALB/c mouse at 5 mg/kg, iv by LC/MS/MS analysis; type: ADME, organism-based; set-up: dose 5 mg/kg, route intravenous; details: in vivo
Procedure, shortened: (§2)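 Male Balb/c mice, n = 3 per group, dosed iv via lateral tail vein at 5 mg/kg and 2 mL/kg. Vehicle 2.5 mg/mL in 75% PEG300/25% DSW, filtered. Six serial retro-orbital blood samples up to 24 h, heparinized plasma. Plasma extracted with acetonitrile/methanol (3:1) plus internal standard for LC/MS/MS (positive ESI, MRM). Noncompartmental analysis.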

[23] = Genotoxicity in micronucleus assessed as arrest at cytokinesis stage by micronucleus assay
[24] = tested on: Mus musculus; assay: AUC (0 to infinity) in male BALB/c mouse at 20 mg/kg, po by LC/MS/MS analysis; type: ADME, organism-based, Plasma; set-up: time infinity, dose 20 mg/kg, route oral; details: in vivo
Procedure, shortened: as §1

[25] = Cytotoxicity against human Hep2 cells; type: cell-based; details: HEp-2 cells, read-out: TC50 (the source's name)
[26] = Cytotoxicity against human 293T cells; type: cell-based; details: HEK-293T cells, read-out: TC50 (the source's name)
[27] = Selectivity index, ratio TC50 for mouse BAF3 cells to IC50 for Plasmodium falciparum; type: functional
[28] = molecular target: Cytochrome P450 2C19 (Homo sapiens, UniProt P33261); assay: Inhibition of CYP 2C19; type: ADME
[29] = pampa
[30] = Half-life in male BALB/c mouse at 5 mg/kg, iv by LC/MS/MS analysis; type: ADME, organism-based; set-up: dose 5 mg/kg, route intravenous; details: in vivo
Procedure, shortened: as §2

[31] = molecular target: Voltage-gated inwardly rectifying potassium channel KCNH2 (Homo sapiens, UniProt Q12809)
[32] = in vitro; details: human, Caco-2
[33] = Clearance in male BALB/c mouse at 5 mg/kg, iv by LC/MS/MS analysis; type: ADME, organism-based; set-up: dose 5 mg/kg, route intravenous; details: in vivo
Procedure, shortened: as §2

[34] = in vitro; details: human, microsomes
[35] = Ratio of drug level in blood to plasma of female CD1 mouse; type: ADME; details: blood and plasma
[36] = AUC (0 to infinity) in male BALB/c mouse at 5 mg/kg, iv by LC/MS/MS analysis; type: ADME, organism-based; set-up: time infinity, dose 5 mg/kg, route intravenous; details: plasma
Procedure, shortened: as §2

[37] = Tmax in male BALB/c mouse at 20 mg/kg, po by LC/MS/MS analysis; type: ADME, organism-based; set-up: dose 20 mg/kg, route oral; details: in vivo
Procedure, shortened: as §1

[38] = tested on: Plasmodium falciparum; assay: Antimalarial activity against Plasmodium falciparum 3D7 infected in human erythrocytes assessed as decrease in parasitemia after 72 hrs; type: functional, organism-based; details: 3D7, 72 h
[39] = in vitro; details: human, Caco-2; remark: listed apart in the source
[40] = Selectivity index, ratio TC50 for human HeLa cells to IC50 for Plasmodium falciparum; type: functional
[41] = Selectivity index, ratio TC50 for human 293T cells to IC50 for Plasmodium falciparum; type: functional
[42] = Half life in male BALB/c mouse at 20 mg/kg, po by LC/MS/MS analysis; type: ADME, organism-based; set-up: dose 20 mg/kg, route oral; details: in vivo
Procedure, shortened: as §1

[43] = tested on: Plasmodium falciparum; assay: Antimalarial activity against Plasmodium falciparum W2 infected in human erythrocytes assessed as decrease in parasitemia after 72 hrs; type: functional, organism-based; details: W2, 72 h
[44] = Aqueous solubility of the compound at pH 6.8; type: physicochemical; details: buffer
[45] = Cmax in po dosed mouse; type: ADME, organism-based; set-up: route oral; details: in vivo

Chain of Cytochrome P450 3A4 (P08684 whole entry): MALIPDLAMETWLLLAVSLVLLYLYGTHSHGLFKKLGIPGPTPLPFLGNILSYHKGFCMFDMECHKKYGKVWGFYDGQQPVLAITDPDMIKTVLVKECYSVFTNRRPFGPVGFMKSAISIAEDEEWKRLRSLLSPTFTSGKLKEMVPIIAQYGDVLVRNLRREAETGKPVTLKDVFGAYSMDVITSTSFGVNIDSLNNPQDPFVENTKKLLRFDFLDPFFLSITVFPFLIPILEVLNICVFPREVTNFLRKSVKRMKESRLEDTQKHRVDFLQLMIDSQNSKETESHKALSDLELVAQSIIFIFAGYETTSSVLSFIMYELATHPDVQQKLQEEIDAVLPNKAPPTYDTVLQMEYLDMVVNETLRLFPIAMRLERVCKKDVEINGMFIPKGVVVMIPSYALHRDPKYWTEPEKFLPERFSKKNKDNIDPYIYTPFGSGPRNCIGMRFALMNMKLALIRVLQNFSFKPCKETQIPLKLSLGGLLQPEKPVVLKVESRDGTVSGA
Chain of Cytochrome P450 2D6 (P10635 whole entry): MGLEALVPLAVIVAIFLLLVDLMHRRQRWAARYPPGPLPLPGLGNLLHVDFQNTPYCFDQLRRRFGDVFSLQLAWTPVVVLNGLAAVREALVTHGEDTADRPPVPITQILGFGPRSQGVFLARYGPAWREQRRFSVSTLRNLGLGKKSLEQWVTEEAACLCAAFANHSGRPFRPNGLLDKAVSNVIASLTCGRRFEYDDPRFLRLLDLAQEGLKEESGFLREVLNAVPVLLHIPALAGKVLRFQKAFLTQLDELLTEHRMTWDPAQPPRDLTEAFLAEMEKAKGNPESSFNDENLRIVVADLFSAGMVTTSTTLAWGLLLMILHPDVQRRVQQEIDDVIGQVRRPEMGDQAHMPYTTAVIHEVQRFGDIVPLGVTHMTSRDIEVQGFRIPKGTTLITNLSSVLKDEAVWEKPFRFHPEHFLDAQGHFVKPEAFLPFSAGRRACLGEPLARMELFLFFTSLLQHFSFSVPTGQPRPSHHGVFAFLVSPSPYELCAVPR
Chain of Cytochrome P450 2C9 (P11712 whole entry): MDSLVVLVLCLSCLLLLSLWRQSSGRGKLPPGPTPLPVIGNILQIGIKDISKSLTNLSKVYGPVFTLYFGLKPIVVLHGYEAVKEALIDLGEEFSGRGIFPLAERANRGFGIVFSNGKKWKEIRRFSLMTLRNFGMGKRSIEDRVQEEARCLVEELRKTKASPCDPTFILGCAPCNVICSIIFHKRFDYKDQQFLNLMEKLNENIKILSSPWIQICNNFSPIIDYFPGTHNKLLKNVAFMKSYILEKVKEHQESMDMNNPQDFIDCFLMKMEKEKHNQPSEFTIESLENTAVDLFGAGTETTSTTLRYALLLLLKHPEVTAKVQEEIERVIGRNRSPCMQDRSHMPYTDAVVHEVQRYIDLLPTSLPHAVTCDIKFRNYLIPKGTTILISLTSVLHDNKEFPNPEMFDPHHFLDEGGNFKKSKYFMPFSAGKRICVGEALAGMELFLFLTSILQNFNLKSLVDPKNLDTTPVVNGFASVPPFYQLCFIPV
Chain of Cytochrome P450 2C19 (P33261 whole entry): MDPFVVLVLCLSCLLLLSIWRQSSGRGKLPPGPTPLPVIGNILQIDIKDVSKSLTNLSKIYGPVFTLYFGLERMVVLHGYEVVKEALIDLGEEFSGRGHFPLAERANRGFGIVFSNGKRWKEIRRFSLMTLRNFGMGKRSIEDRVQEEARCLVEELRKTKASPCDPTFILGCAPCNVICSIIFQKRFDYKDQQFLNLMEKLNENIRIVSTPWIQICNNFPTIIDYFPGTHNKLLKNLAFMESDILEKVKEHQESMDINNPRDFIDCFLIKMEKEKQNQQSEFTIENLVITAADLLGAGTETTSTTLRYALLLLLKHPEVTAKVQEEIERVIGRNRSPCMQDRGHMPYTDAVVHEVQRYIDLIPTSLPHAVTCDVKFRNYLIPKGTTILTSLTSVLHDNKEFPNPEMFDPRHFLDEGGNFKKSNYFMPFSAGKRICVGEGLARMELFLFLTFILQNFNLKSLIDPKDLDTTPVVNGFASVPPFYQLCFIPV
Chain of Voltage-gated inwardly rectifying potassium channel KCNH2 (Q12809 whole entry): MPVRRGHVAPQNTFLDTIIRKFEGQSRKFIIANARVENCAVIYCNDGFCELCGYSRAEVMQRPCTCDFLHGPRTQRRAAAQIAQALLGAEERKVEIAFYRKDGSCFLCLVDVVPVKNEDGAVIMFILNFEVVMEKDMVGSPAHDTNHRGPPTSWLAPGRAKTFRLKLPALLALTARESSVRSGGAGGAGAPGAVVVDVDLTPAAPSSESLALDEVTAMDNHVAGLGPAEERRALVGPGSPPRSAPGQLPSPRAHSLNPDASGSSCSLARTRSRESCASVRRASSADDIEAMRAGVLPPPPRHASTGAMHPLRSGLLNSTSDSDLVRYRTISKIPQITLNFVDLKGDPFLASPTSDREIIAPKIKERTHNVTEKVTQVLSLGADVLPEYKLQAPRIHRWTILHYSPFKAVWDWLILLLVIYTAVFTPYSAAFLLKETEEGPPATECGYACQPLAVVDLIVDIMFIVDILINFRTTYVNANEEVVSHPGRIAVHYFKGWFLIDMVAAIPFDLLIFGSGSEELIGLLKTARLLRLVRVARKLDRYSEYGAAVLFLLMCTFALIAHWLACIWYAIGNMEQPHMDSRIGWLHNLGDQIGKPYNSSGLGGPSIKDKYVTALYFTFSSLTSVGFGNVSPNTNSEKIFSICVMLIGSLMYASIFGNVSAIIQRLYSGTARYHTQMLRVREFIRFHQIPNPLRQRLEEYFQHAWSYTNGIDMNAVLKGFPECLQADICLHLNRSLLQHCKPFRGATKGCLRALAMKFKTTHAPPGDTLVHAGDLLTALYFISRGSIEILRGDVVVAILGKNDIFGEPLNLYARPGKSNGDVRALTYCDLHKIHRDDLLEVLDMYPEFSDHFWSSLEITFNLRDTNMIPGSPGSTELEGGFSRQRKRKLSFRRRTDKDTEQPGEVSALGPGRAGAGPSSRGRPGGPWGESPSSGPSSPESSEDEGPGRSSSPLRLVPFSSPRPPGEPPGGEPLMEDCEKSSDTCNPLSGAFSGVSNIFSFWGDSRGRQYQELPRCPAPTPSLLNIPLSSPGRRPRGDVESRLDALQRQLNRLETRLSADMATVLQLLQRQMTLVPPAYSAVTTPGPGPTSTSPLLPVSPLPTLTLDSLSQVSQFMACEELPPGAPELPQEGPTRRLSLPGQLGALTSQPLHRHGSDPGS

CC(C)(N)C(=O)N1CCn2c(nc(-c3ccc(F)cc3)c2Nc2ccc(F)c(F)c2)C1
hepatic extraction ratio [1]: 0.17 | Survival [2]: 17.7 days | IC50 [3]: > 8.9 µM | bioavailability [4]: 76% | CC50 [5]: > 12 µM | CC50 [6]: > 12 µM | Cmax [7]: 1940 nM | Selectivity Index [8]: >100 | Survival [9]: 7.7 days | CC50 [10]: > 12 µM | CC50 [11]: > 12 µM | Selectivity Index [12]: >100 | IC50 [13]: > 8.9 µM | Activity [14]: 99.4% | Selectivity Index [15]: >100 | Survival [16]: 17 days | IC50 [17]: > 8.9 µM | Activity [18]: Non-toxic | blood plasma ratio [19]: > 1 | hepatic extraction ratio [20]: 0.12 | IC50 [21]: > 8.9 µM | Vd [22]: 14 L/kg | Activity [23]: Non-toxic | AUC [24]: 31.758 µM·h | CC50 [25]: > 12 µM | CC50 [26]: > 12 µM | Selectivity Index [27]: >100 | IC50 [28]: > 8.9 µM | permeability [29]: 86% | half-life [30]: 7.7 h | IC50 [31]: 4.8 µM | Papp A→B [32]: 0.14 ×10⁻⁶ cm/s | clearance [33]: 27.7 mL/min/kg | hepatic extraction ratio [34]: 0.39 | blood plasma ratio [35]: > 1 | AUC(0-inf) [36]: 7 µM·h | Tmax [37]: 1.67 h | IC50 [38]: 0.044 µM | Papp B→A [39]: 1.03 ×10⁻⁶ cm/s | Selectivity Index [40]: >100 | Selectivity Index [41]: >100 | half-life [42]: 7.7 h | IC50 [43]: 0.036 µM

NCC(=O)N1CCn2c(nc(-c3ccccc3)c2Nc2ccc3c(c2)OCO3)C1
IC50 [3]: > 10 µM | Selectivity Index [8]: >20 | CC50 [11]: > 10 µM | IC50 [13]: > 10 µM | IC50 [17]: > 10 µM | IC50 [21]: > 10 µM | solubility [44]: > 175 µM | IC50 [28]: > 10 µM | IC50 [31]: 19 µM | Cmax [45]: 320 nM | IC50 [38]: 0.063 µM | Selectivity Index [40]: >20 | IC50 [43]: 0.097 µM

Reference: ChEMBL document CHEMBL1800027, “Imidazolopiperazines: hit to lead optimization of new antimalarial agents” (J Med Chem, 2011)
